The list is not random: actives were taken first. Their share in the collection is about 1.9%.
PP5 primary: PP5 phosphatase inhibitors, primary screen, biochemical, fluorescence; purified PP5c, OMFP substrate fluorescence; inhibition, % at 6.7 µM; 320,000 compounds, 0.18% hits; AID 1987, 2009;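 active = inhibition above the campaign's mean inhibition across all tested compounds plus 3 SD, cut at about 9.5% in these data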;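 note: 0% = DMSO only and 100% = 100 µM cantharidin control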
LMPTP inh: LMPTP phosphatase inhibitors, primary screen, biochemical, fluorescence intensity, uHTS; inhibition, % at 20 µM; recombinant LMPTP-A, OMFP fluorogenic substrate; 360,000 compounds, 0.22% hits; Low molecular weight phosphotyrosine protein phosphatase (Homo sapiens), P24666; AID 651560, 2012;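 active = compounds that cut the enzyme signal by at least half of the control window in the single-dose screen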;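 note: plate controls were DMSO wells with enzyme plus substrate for no effect and substrate without enzyme for full effect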
Target sequence (P24666 whole entry, looked up): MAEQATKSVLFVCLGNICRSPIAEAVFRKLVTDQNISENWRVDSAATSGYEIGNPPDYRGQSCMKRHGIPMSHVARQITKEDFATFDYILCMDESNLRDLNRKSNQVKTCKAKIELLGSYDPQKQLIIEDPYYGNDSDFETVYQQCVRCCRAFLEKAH
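Test system – LMPTP-A enzyme · Amount – LMPTP-A at 0.625 nM final in the reaction · Buffer or medium – Bis-Tris pH 6.0, DTT, detergent · Reagent – OMFP 400 µM · Doses – single 20 µM dose · Schedule – reaction 50 min, room temperature, dark · Detection – fluorescence intensity of OMFP turnover product · Evaluation – percent inhibition versus substrate-only and uninhibited controls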
Scp-1 inhibitor: Scp-1 phosphatase inhibitors, primary screen, biochemical, colorimetric, uHTS. Recombinant Scp1, phosphopeptide, malachite green phosphate absorbance. inhibition, % at 20 µM. 340,000 compounds, 0.88% hits. AID 493091, 2011;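 active = inhibition above about 50% at 20 µM, limit read from the data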;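 note: plate controls were DMSO wells with enzyme for no effect and wells lacking enzyme for full effect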
Target sequence (Q9GZU7 76-261 limits assumed): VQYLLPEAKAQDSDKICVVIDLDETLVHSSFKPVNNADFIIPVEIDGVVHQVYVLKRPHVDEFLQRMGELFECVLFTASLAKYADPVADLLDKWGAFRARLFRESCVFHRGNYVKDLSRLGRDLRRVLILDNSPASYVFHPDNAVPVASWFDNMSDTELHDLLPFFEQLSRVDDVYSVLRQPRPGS
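Test system – truncated SCP-1 phosphatase (76-261aa) · Reagent – Phosphorylated 17-residue peptide substrate · Incubation – 45 min room-temperature reaction, 5 min colour, 30 min stabiliser · Detection – colorimetric phosphate reagent with accelerator and stabiliser, absorbance at 630 nm · Measure – % inhibition at 20 µM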
PP1 inh: PP1-alpha phosphatase inhibitors, primary screen, counter-screen for PP5 inhibitor project, biochemical, fluorescence, OMFP substrate, single point. Serine/threonine-protein phosphatase PP1-alpha catalytic subunit (Homo sapiens), P62136. purified PP1alpha. inhibition, % at 6.7 µM. 320,000 compounds, 0.9% hits. AID 2235, 2010;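 active = inhibition above the mean inhibition of all tested compounds plus 3 SD, computed separately for each screening campaign, cut at about 15% in these data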
Target sequence (P62136 whole entry, looked up): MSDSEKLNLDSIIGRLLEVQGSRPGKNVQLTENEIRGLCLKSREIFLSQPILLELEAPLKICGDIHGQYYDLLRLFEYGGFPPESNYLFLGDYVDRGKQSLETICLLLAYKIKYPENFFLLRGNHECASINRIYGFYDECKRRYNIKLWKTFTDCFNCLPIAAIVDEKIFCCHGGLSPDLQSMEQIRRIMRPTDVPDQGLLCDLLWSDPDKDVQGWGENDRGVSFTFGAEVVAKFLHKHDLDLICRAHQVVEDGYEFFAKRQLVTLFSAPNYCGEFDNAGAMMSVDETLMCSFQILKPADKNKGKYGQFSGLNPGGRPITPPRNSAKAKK
STEP inh: STEP phosphatase inhibitors, primary screen, biochemical, fluorescence intensity, uHTS; Tyrosine-protein phosphatase non-receptor type 5 (Homo sapiens), P54829; recombinant STEP, OMFP fluorogenic substrate; inhibition, % at 20 µM; 360,000 compounds, 0.25% hits;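 active = inhibition at 20 µM, scaled per plate between control wells, above about 37%, limit read from the data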;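 note: 0% = DMSO with enzyme and substrate and 100% = substrate only without enzyme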
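medium = Bis-Tris buffer pH 6.0, 2.5 mM DTT, 0.005% Tween 20 | test system = STEP (striatal-enriched tyrosine phosphatase) enzyme, cell-free | measure = normalized % inhibition | compound dosing = 20 µM, 1% DMSO | also added = 25 µM OMFP | schedule = reaction 20 min, ambient temperature | measured by = fluorescence read at 480 nm ex / 540 nm em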
PP5 conf: PP5 phosphatase inhibitors, confirmation, biochemical, fluorescence, human | inhibition, % at 6.7 µM | 460 compounds, 22% hits | AID 2331, 2010 | Purified PP5, fluorogenic phosphatase substrate | shares compounds with PP5 primary; in the data active = inhibition above about 9.5%
PP1 inh counter: PP1 phosphatase inhibitors, counter-screen for PP5 inhibitor project, biochemical, fluorescence, triplicate | shares compounds with PP5 primary | 460 compounds, 4% hits | inhibition, % at 6.7 µM | PP1 enzyme, fluorescent phosphatase substrate; in the data active = inhibition above about 16%
* = called active by the depositor; · = no result shown; ! = not confirmed by another sample.

SMILES | PP5 primary | LMPTP inh | Scp-1 inhibitor | PP1 inh | STEP inh | PP5 conf | PP1 inh counter
CCOC(=O)C1CCCCN1Cc1cn[nH]c1-c1ccc(F)cc1F (stereo not drawn) | 0 | -2 | -3 | -3 | -3 | · | ·
CCOC(=O)c1cc(-c2ccc(N3CCOCC3)cc2)nn1-c1ccccc1 | -2 | 0 | -5 | 9 | 1 | · | ·
COC(=O)c1sc(N)c(C(=O)OC)c1COC(=O)c1c(C)noc1C | 10* | 0 | -7 | 3 | 1 | -3 | -4
O=C(Nc1cc(C(F)(F)F)cc(C(F)(F)F)c1)c1ccc(Cn2cc(C(F)(F)F)ccc2=O)cc1 | 11* | 3 | -7 | 3 | 2 | 11* | 1
Cc1ccc(Nc2nc(/N=C/NO)n[nH]2)cc1C | 11* | 0 | -8 | 2 | 1 | -4 | -4
CCCOc1nc2ccccc2cc1/C=C/C(=O)O | 0 | 1 | -3 | 8 | 1 | · | ·
COc1ccc2[nH]c(=O)c(CN(Cc3cccs3)S(=O)(=O)c3c(C)ccc4nsnc34)cc2c1 | 9.8* | 3 | -11 | 0 | 4 | 1 | 2
CC(Nc1ccnc2cc(Cl)ccc12)c1ccc(S(N)(=O)=O)cc1 (stereo not drawn) | 3 | 2 | -2 | 2 | 2 | · | ·
CC(C)(CO)NC12CC3CC(CC(C3)C1)C2 | 11* | -2 | 3 | -13 | -2 | -2 | -4
CCSc1nnc(NC(=O)CSc2nc3c(c(=O)n2-c2ccccc2)SCC3)s1 | 12* | 1 | 2 | -4 | 0 | -4 | -2
N#Cc1ccc(C(=O)Nc2nnc(-c3ccccn3)o2)cc1 | 2 | -2 | -5 | 0 | 0 | · | ·
CN(CC(O)CN1CCOCC1)S(=O)(=O)O (stereo not drawn) | 14*! | -2 | -4 | 1 | -2 | -7 | -5
O=C1CC(=O)N(Cc2cccs2)C(=O)N1 | 1 | 0 | -3 | 1 | 1 | · | ·
CCCCOC(=O)Cn1c(=O)n(CC(=O)OCCCC)c2ccccc21 | 3 | -1 | -6 | 2 | -1 | · | ·
CCOc1ccc2[nH]c(=O)c(CN(CCO)Cc3nnnn3CCc3ccccc3)cc2c1 | 0 | -1 | -10 | 3 | -1 | · | ·
CCOC(=O)C(NC(=O)Nc1ccc(O)cc1)(c1ccccc1)C(F)(F)F (stereo not drawn) | 11* | -2 | -8 | -10 | -2 | 1 | 0
S=C(NCCN1CCOCC1)Nc1ccc(Cl)cc1Cl | -3 | -3 | -7 | -1 | 1 | · | ·
Cc1cccc(NC(=O)C2C3C=CC(O3)C2C(=O)O)c1 (stereo not drawn) | 9.8* | · | · | -1 | · | -1 | 4
C#CCOCCOCCOCCNc1nc(N2CCOCC2)nc(N2CCN(C(=O)CCCCCCCCCCNC(=O)[C@@H]([C@H](C)CC)n3cc(CCCCCN)nn3)CC2)n1 | 0 | -3 | 8 | 11 | 0 | · | ·
COC(=O)c1c(NC(=O)C2C3CCC(O3)C2C(=O)O)sc2c1CCCCCC2 (stereo not drawn) | 12* | -2 | -8 | 3 | 3 | 0 | -1
CC(=O)NC(c1ccc(C)cc1)c1cc(Cl)c2cccnc2c1O (stereo not drawn) | · | 4 | -15 | · | 0 | · | ·
Cc1ccc(S(=O)(=O)/N=C2/C=C(Sc3ncn[nH]3)C(=O)c3ccccc32)cc1 | 13* | 8 | 25 | 4 | 2 | 23* | 24*
Nc1nnc(SCc2ccc(F)cc2Cl)s1 | 13* | 0 | -2 | -1 | 0 | -6 | -3
COc1cccc(CNC(=O)C2CCN(S(=O)(=O)c3ccccc3)CC2)c1 | 12* | -2 | -11 | -5 | 0 | -3 | -3
Oc1ccc(/C=N\Nc2cc(N3CCOCC3)nc(N3CCOCC3)n2)c(O)c1 | 14* | 2 | -7 | 0 | -1 | 36* | 0
SMILES | PP5 primary | LMPTP inh | Scp-1 inhibitor | PP1 inh | STEP inh | PP5 conf | PP1 inh counter
O=C(CSc1ccsc1[N+](=O)[O-])N1CCN(c2ccc(Cl)cc2)CC1 | 0 | 7 | 42 | 4 | 10 | · | ·
COC(=O)C1=C(C)NC(C)=C(C(=O)OC)C1c1cn(-c2ccccc2)nc1-c1ccco1 | 14* | 1 | -16 | 6 | -4 | 2 | 3
Cc1cnc(NC(=O)C2=C(O)c3ccccc3S(=O)(=O)N2C)s1 | 15*! | 0 | 6 | 2 | -1 | -4 | -2
CCCCNC(=O)C(C)N(CCN(C)C)C(=O)CCCN1C(=O)NC(c2ccc([N+](=O)[O-])cc2)C(C(=O)OCc2ccccc2)=C1C (stereo not drawn) | · | -2 | 1 | · | -1 | · | ·
CN(C)c1nc(OCCNC(=O)COc2ccccc2Cl)nc(N(C)C)n1 | 1 | -1 | -2 | -1 | -2 | · | ·
COc1cc(NS(=O)(=O)c2ccc(NC(=S)NC(=O)C(C)(C)C)cc2)nc(OC)n1 | 2 | -1 | -2 | -1 | 2 | · | ·
CCOC(=O)C1(C)Oc2ccccc2C(c2ccc(OC)cc2)=C1C(=O)OC (stereo not drawn) | · | 0 | 4 | · | 6 | · | ·
Cc1ccc2nc(Nc3nc(-c4ccccc4)cc(=O)[nH]3)nc(C)c2c1 | 1 | -2 | 12 | 1 | 3 | · | ·
COc1cccc(NC(=O)CN(C)C(=O)c2cccnc2Nc2cccc(C(F)(F)F)c2)c1 | 14* | 3 | -2 | 8 | -4 | 9.7* | 10
COC(=O)c1[nH]c(C)c(/C(O)=C2\C(=O)C(=O)N(CCN3CCOCC3)C2c2ccccc2OC)c1C (stereo not drawn) | 11* | 0 | -2 | 2 | 6 | 1 | 0
O=C(/C=C/c1ccco1)NC(=S)Nc1ccccc1N1CCOCC1 | 9.7* | 2 | 0 | -1 | 0 | 0 | 1
COc1ccc(NC(=O)C2CC(=O)N(C)C(=Nc3ccc4c(c3)OCO4)S2)cc1 (stereo not drawn) | 12* | -1 | -4 | -3 | 0 | -1 | 0
O=C(Nc1ccc(O)cc1)/C(=C\C=C\c1ccccc1)NC(=O)c1ccccc1 | 12* | 0 | 0 | -3 | -2 | -2 | -2

Screening data as filed in PubChem BioAssay.
